Compounds with a hit are over-represented: about 1.6% of the library has one in this group of screens.
LANA-H2A inh: blocks KSHV LANA binding to histone H2A/H2B. Q9QR71. cell-free LANA-H2A/H2B peptide, fluorescence polarization. inhibition, % (concentration not given with the values). 320,000 tested, 0.6% active; in the data active = inhibition mostly above about 10%, no sharp cut-off; inactive = mostly below about 6.7%
T cell modulator: modulates CD8 T cell binding to vesicles | 2C CD8+ T cell-vesicle binding, flow cytometry; hits give low values | response (vesicle binding), % at 7 µM | 330,000 tested, 0.068% active | AID 2052;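 active = response, share of CD8 T cells binding vesicles, and their 90th percentile fluorescence all below set limits, cut at about 80% in these data, passing the limit was not always enough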;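 also: values below 100% mean blocked vesicle binding to the CD8+ T cells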
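Incubation: binding step 1.5 h, 37 °C, antibody labelling 20 min, ice; system: murine 2C transgenic CD8+ T lymphocytes; technique: cytometric PE anti-B7-1 and Alexa647 anti-CD8 signals after 1% paraformaldehyde fixation; also added: QL9-charged Drosophila Ld/ICAM-1/B7-1 vesicles; control set: naked versus QL9-loaded vesicles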
Arr AP2 block: blocks beta-arrestin peptide binding to AP2 adaptin. FITC-arrestin peptide / GST-AP2 beads, flow cytometry; AP2 beta2 appendage carries R879A mutation. inhibition, % at 10 µM. 340,000 tested, 0.31% active;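 active = inhibition above a set limit, near 3 SD of compounds lacking own fluorescence, cut at about 54% in these data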;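 also: plate controls were DMSO wells for no effect and 5 µM unlabelled arrestin peptide for full effect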
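Test system: GST-tagged AP2 beta2-adaptin appendage (R879A) on 4 µm glutathione beads; also added: fluorescein-tagged arrestin peptide at 50 nM final; timing: 12 min plus 1 h, RT; signal: flow cytometry, FL1 (488/535 nm); read-out: percent drop in bead-associated FITC signal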
Pemphigus Ab inh: blocks pemphigus antibody binding to human desmoglein-3; P32926; DSG3-coupled beads, scFv-anti-DSG3-GFP binding, flow cytometry; hits give low values; binding (percent of control), % at 10 µM; 310,000 tested, 0.48% active;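 active = binding more than 3 SD below its plate's average and above zero; inconclusive = below that plate limit but binding exactly zero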;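 also: hits lower antibody fragment binding to DSG3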
JMJD2C inh: human JMJD2C demethylase inhibition. Q9H3R0. GST-JMJD2C(1-420) H3K9me3 demethylation, DELFIA europium. inhibition, % at 2.35 µM. 330,000 tested, 0.069% active. AID 2099;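 active = more than half of a compound's replicate wells show inhibition beyond 50%, single wells judged on their own value; inconclusive = some, but no more than half, of replicates pass 50% inhibition; inactive = no replicate passes 50% inhibition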;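 also: signal counts dimethyl H3K9 product captured on neutravidin plate; 0% = median of DMSO wells and 100% = 0.3 times that DMSO median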
HDAC3 inh: blocks human histone deacetylase 3. recombinant HDAC3, fluorogenic peptide/trypsin coupled, fluorescence. 320,000 tested, 0.15% active. O15379. inhibition, % at 8.3 µM; in the data active = inhibition above about 26%, passing the limit was not always enough; inconclusive = no clear call, values can overlap the other calls
Numbers without * were called inactive; i = inactive; ? = inconclusive; nt = not tested or not shown; ! = not confirmed by another sample.

SMILES	LANA-H2A inh	T cell modulator	Arr AP2 block	Pemphigus Ab inh	JMJD2C inh	HDAC3 inh
O=C(NCCCO)C(=O)Nc1cc2c3c(c1)CCC(=O)N3CCC2	19*	261	35	129	-4	2
COc1ccc(NC(=O)[C@@H]2[C@@H]3C(=O)N(C4CCCCC4)C(=O)[C@@H]3C3c4ccccc4C=CN32)cc1 (stereo partly drawn)	17*	189	-6	nt	11	4
Cc1ccccc1N(CC(=O)NCCc1ccccc1)C(=O)c1csnn1	-6	293	-8	102	4	3
CCN1C[C@@H]2[C@@H]3C(=O)N(Cc4ccccc4)C(=O)[C@@H]3[C@](C)(C1=O)N2C(=O)c1ccc(Br)cc1	nt	nt	0	95	nt	nt
O=C(CN(Cc1ccccc1)C(=O)CCC(=O)Nc1nccs1)NCC1CCCO1 (stereo not drawn)	-1	195	1	0.3*	-3	-1
O=C(O)c1ccc2c(c1)S(=O)(=O)c1cc(Cl)ccc1C2=O	4	487	5	99	0	2
COc1ccc(C2=Nn3c(nnc3-c3ccccc3Cl)SC2)cc1OC1CCCC1	3	225	28	105	nt	8
CCC(=O)N1CCc2cc(Br)cc(S(=O)(=O)CC(=O)OC)c21	2	195	0	104	99*	6
CC(C)c1ccc(S(=O)(=O)N2CCN(C(=O)CN3C(=O)c4ccccc4C3=O)CC2)cc1	-4	430	-2	94	2	1
CCOC(=O)C1CCCN(c2c(NCCCN(CC)c3ccccc3)c(=O)c2=O)C1 (stereo not drawn)	17*	150	13	100	-2	-5
O=c1c2ccccc2sn1-c1cccc(Cl)c1	nt	nt	nt	40*	nt	nt
COc1ccc(N2CCN(C(=O)c3ccc4ccccc4n3)CC2)cc1	16*	380	1	103	-13	2
COC(=O)c1ccc(C2NC(=S)N(c3ccccc3)C(C)=C2C(=O)Nc2ccccc2OC)cc1 (stereo not drawn)	2	378	-3	-8.8*	-5	10
O=C(Oc1ccccc1/C=C\C(=O)c1cc2ccccc2o1)c1cccc(F)c1	17*	241	14	100	0	10
O=C(Nc1ccc(-c2nc3ccccc3o2)cc1)c1ccc2c(c1)OCO2	-3	626	19	105	-9	-1
Cc1ccc(C(=O)NNC(=O)c2ccccc2)cc1S(=O)(=O)N1CCCCC1	2	189	-1	109	-3	-2
Nc1ccc(C(=O)N/N=C\C=C\c2ccc([N+](=O)[O-])cc2)cc1	1	657	-4	44*	0	-4
N#CC(OC(=O)c1ccccc1)c1ccccc1 (stereo not drawn)	nt	nt	-3	106	nt	nt
CNC(=O)C1CCC(=O)N1Cc1ccc(C)cc1 (stereo not drawn)	-1	356	1	108	2	1
O=[N+]([O-])c1cc2ncccc2c2ncccc12	nt	nt	nt	99	nt	nt
O=C(Cn1nnc(-c2ccc(N3CCOCC3)cc2)n1)OC1CCCCC1	0	308	4	60*	4	4
COc1cccc(-c2nc(CS(=O)(=O)CC(=O)NCCN3CCOCC3)c(C)o2)c1	2	158	-3	111	-16	-4
CCOc1ccc(C(C(=O)NC2CCCC2)N(C(=O)c2snc(C(N)=O)c2N)c2cccc(O)c2)cc1 (stereo not drawn)	1	308	-5	95	6	-5
Cc1c(NS(=O)(=O)c2cccc(C(=O)NCc3ccc(Cl)cc3)c2)c(=O)n(-c2ccccc2)n1C	-3	218	14	106	-33	1
Cc1cc(NC(=O)NCc2ccccc2)c(=O)n(Cc2ccccc2F)c1	3	176	33	108	1	-3
SMILES	LANA-H2A inh	T cell modulator	Arr AP2 block	Pemphigus Ab inh	JMJD2C inh	HDAC3 inh
Cc1ccc(C)c(OCCC(=O)OCC(=O)N2c3ccccc3NC(=O)C2(C)C)c1	12*	293	-9	97	-1	6
Cc1cc(C)cc(NC(=S)N(Cc2ccc(Cl)cc2)Cc2ccc(C(=O)O)cc2)c1	2	333	-6	103	-2	7
COc1ccc(CC(=O)Nc2ccc(/C(C)=N/NC(=O)c3cccc([N+](=O)[O-])c3)cc2)cc1	-1	342	17	78*	32	1
Cc1ccc(C)c(SCC(=O)NC(=O)NC2CCCC2)c1	nt	287	-3	102	nt	nt
CCOC(=O)C1=C(C)NC(=O)NC1c1cc(Br)c(O)c(OC)c1 (stereo not drawn)	-3	777	1	76*	8	19
CCC(=O)c1ccc(OC(=O)c2cccs2)cc1	-1	577	24	nt	-13	62*
O=S(Cc1ccc(Cl)cc1)CC(O)COCc1ccc(Cl)cc1 (stereo not drawn)	19*	253	6	99	4	1
COc1ccc2[nH]c3c(=O)n(CCCCC(=O)NCCN4CCCC4)c(=S)[nH]c3c2c1	4	200	24	97	23	30*
O=C1c2ccccc2C(=O)C1(O)O	30*	i	nt	nt	11	9
COc1ccc(Cl)cc1NC(=O)CN(C)C(=O)c1cc2c(s1)CCC(C)C2 (stereo not drawn)	-6	378	2	103	-11	16
O=C(NC1CCCC1)C1CCCN1C(=O)Nc1ccc(Cl)cc1 (stereo not drawn)	1	0.0*	18	103	-10	5
FC(F)(F)c1cc(CCN2CCNC[C@H]2Cc2cccc3ccccc23)cc(C(F)(F)F)c1	3	822	4	115	-10	32*
COC(=O)c1ccc(C(=O)OC)c(NC(=O)COC(=O)C2CC2C)c1 (stereo not drawn)	21*	175	-7	107	-1	-7
COc1ccc(N2CSC3=C(C#N)C(c4cccs4)CC(=O)N3C2)cc1 (stereo not drawn)	1	330	1	113	7	?
O=c1oc2ccccc2nc1/C=C(\O)c1ccccc1	3	390	25	111	-3	3
COc1ccccc1NS(=O)(=O)c1ccc2oc(SCC(C)=O)nc2c1	1	i	8	99	4	42*
Cc1ccc(C)c(N2N=C(C(=O)NCCN3C(=O)S/C(=C\c4cccnc4)C3=O)CCC2=O)c1	-5	353	19	103	8	2
O=C1c2ccccc2C(=O)N1c1nccs1	nt	nt	34	110	nt	nt
Cc1ccc(C)c(OCCC(=O)OCC(=O)NCCc2ccc(S(N)(=O)=O)cc2)c1	2	323	-8	104	-1	-1
Cc1cc(C(=O)NC(CC(C)C)C(=O)O)cc(C)c1[N+](=O)[O-] (stereo not drawn)	25*	221	8	107	-1	0
CC(C)(C)c1ccc(OCc2ccc(C(=O)Nc3cccnc3)o2)cc1	0	197	22	103	-3	11
CCCCCC(=O)NNC1CC(=O)N(c2ccccc2)C1=O (stereo not drawn)	-2	252	nt	112	-4	-1
Cn1c(CC(=O)NNC(=O)c2ccc(F)cc2F)nc2ccccc21	-1	374	19	112	1	-3
O=C(CN1CC[C@@]2(O)CCCC[C@H]2[C@@H]1c1ccc(F)cc1)NCc1ccco1	2	79	-4	107	-1	-2
O=C(COc1ccc2c(c1)oc(=O)c1ccccc12)NCCCN1CCOCC1	5	211	-2	83	11	-36
O=C(NC1CCCCC1)C(c1ccc(O)cc1)N(CC1CCCO1)C(=O)C1COc2ccccc2O1 (stereo not drawn)	2	698	-1	78*	2	3
O=C(/C=C/c1ccccc1)Nc1cccc(C(=O)NC2CC2)c1	nt	nt	1	101	nt	nt

Screening results (PubChem BioAssay)
